Data on three molecules can be found in ChEMBL document CHEMBL2346540 (J Med Chem, 2013).

Common to all, as to type: ADME
The target of data set [1] is T1, Cytochrome P450 3A4 (Homo sapiens, UniProt P08684, S119A). The data set can be described thus: Binding affinity to CYP3A4 (3-22)-deleted S119A mutant (unknown origin) expressed in Escherichia coli by stopped flow assay.
In data set [2] the target is T2, Cytochrome P450 3A4 (Homo sapiens, UniProt P08684). Briefly: Binding affinity to C-terminal His-tagged wild type CYP3A4 (unknown origin) expressed in Escherichia coli assessed as rate constant of fast phase of reaction by stopped flow assay.
Data set [3] deals with T1, Cytochrome P450 3A4. Briefly: Binding affinity to CYP3A4 (3-22)-deleted S119A mutant (unknown origin) expressed in Escherichia coli assessed as increase in melting temperature by spectrophotometric analysis (reference value: 53.5 +/- 0.1 degC).
The target in data set [4] is T1, Cytochrome P450 3A4. Briefly: Binding affinity to CYP3A4 (3-22)-deleted S119A mutant (unknown origin) expressed in Escherichia coli by spectrophotometric analysis. Conditions: read-out: Ks. A digest of the protocol:
(§1)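 Spectrophotometric titration of purified enzyme with small aliquots of ligand in DMSO (final solvent ≤2%) in 50 mM phosphate, pH 7.4, 20% glycerol, 1 mM dithiothreitol; spectra recorded at room temperature and spectral dissociation constant Ks derived from absorbance change vs ligand concentration.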

Data set [5] addresses T2, Cytochrome P450 3A4. Briefly: Inhibition of C-terminal His-tagged wild type CYP3A4 (unknown origin)-mediated hydroxylation of 7-benzyloxy-4-trifluoromethylcoumarin expressed in Escherichia coli after 5 mins by fluorimetric analysis. A digest of the protocol: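 Reconstituted system at room temperature: CYP3A4 (0.3 μM) with rat CPR (0.6 μM) in 25 mM phosphate, pH 7.4, 3 mM MgCl2, preincubated 5 min with inhibitor with or without 100 μM NADPH, then 50 μM BFC added.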

For data set [6], the target named is T2, Cytochrome P450 3A4. Briefly: Binding affinity to C-terminal His-tagged wild type CYP3A4 (unknown origin) expressed in Escherichia coli assessed as spectral changes by spectrophotometric analysis relative to control. A digest of the protocol: as §1
Data set [7] deals with T2, Cytochrome P450 3A4. The data set can be described thus: Ratio of ritonavir Ks to compound Ks for C-terminal His-tagged wild type CYP3A4 (unknown origin).
Data set [8] addresses T2, Cytochrome P450 3A4. The data set can be described thus: Binding affinity to C-terminal His-tagged wild type CYP3A4 (unknown origin) expressed in Escherichia coli by spectrophotometric analysis. Conditions: read-out: Ks. A digest of the protocol: as §1
Data set [9] addresses T2, Cytochrome P450 3A4. Briefly: Binding affinity to C-terminal His-tagged wild type CYP3A4 (unknown origin)-bromoergocryptine complex expressed in Escherichia coli by spectrophotometric analysis. Conditions: read-out: Ks; call rule not given here.
Data set [10] has as its target T2, Cytochrome P450 3A4. Briefly: Ratio of compound binding constant to ritonavir binding constant for C-terminal His-tagged wild type CYP3A4 (unknown origin).
The target in data set [11] is T2, Cytochrome P450 3A4. Briefly: Binding affinity to C-terminal His-tagged wild type CYP3A4 (unknown origin) expressed in Escherichia coli assessed as increase in melting temperature by spectrophotometric analysis (reference value: 52.1 +/- 0.1 degC).
Data set [12] deals with CYP3A4 (Homo sapiens, UniProt P08684). Briefly: Ratio of ritonavir IC50 to compound IC50 for C-terminal His-tagged wild type CYP3A4 (unknown origin). Conditions: read-out: Ratio IC50.
CYP3A4, sequence (P08684 whole entry): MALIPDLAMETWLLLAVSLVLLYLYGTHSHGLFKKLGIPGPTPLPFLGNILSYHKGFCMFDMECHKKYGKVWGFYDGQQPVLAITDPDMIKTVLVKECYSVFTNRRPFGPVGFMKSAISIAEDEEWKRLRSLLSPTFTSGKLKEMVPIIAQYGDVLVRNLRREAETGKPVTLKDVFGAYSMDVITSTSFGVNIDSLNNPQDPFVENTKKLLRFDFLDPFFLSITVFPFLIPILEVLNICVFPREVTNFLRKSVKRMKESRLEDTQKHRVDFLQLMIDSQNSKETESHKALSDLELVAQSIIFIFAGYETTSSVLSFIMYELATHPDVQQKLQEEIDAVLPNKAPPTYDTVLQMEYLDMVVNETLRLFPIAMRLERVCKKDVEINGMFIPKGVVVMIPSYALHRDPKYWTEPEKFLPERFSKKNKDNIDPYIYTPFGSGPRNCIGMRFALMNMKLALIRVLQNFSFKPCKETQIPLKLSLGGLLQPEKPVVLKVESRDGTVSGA

T1 sequence (P08684 2-503 S119A limits assumed): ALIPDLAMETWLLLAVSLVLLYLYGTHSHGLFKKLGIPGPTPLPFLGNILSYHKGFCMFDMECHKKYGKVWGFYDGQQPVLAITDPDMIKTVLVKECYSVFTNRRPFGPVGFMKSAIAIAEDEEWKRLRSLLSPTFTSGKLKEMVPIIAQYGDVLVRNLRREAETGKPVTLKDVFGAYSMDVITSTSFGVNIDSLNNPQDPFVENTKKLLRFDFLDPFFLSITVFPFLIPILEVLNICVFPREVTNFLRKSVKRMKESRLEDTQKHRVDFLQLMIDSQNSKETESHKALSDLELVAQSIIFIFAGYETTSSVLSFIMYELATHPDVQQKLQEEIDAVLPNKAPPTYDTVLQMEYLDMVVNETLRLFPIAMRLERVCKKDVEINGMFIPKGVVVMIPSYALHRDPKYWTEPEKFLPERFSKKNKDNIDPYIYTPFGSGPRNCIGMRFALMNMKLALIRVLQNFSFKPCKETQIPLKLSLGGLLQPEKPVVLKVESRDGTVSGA
T2 sequence (P08684 whole entry): as the sequence (P08684 whole entry) above

As for `CC(C)c1nc(CN(C)C(=O)N[C@H](C(=O)N[C@H](CC[C@H](Cc2ccccc2)NC(=O)OCc2cccnc2)Cc2ccccc2)C(C)C)cs1`, the K is 0.32 s⁻¹ in data set [1] and 7 s⁻¹ in [2]. Also, the Tm in data set [3] stood at 55.6 °C; in data set [11], 57.2 °C. The Kd turned out to be 65 nM in data set [4], 25 nM in [8] and 5 nM in data set [9]. Besides, the IC50 (as a rule, the concentration at which inhibition is half-maximal) in data set [5] worked out at 130 nM. Further, the outcome in data set [6] was Active. Also, the Ratio in [7] is 2; in data set [10] it was 5.

`CC(C)c1nc(CN(C)C(=O)N[C@H](C(=O)N[C@H](CC[C@H](Cc2ccccc2)NC(=O)OCc2cnco2)Cc2ccccc2)C(C)C)cs1`: the K in [1] is 0.2 s⁻¹; in [2] it was 2.2 s⁻¹. Also, the Tm in data set [3] is 53.2 °C; in data set [11] it was 54.8 °C. The Kd in [4] is 970 nM; in data set [8], 570 nM. In data set [5], this molecule showed an IC50 of 3400 nM. For the same molecule, the Activity in data set [6] was found to be 60%.

As to `CC(C)c1nc(CN(C)C(=O)N[C@H](C(=O)N[C@H](CC[C@H](Cc2ccccc2)NC(=O)OCc2cnc[nH]2)Cc2ccccc2)C(C)C)cs1`, the K was 0.17 s⁻¹ in data set [1] and 1.9 s⁻¹ in data set [2]. Further, the Tm is 55.5 °C in [3] and 56.5 °C in [11]. Moreover, the Kd in [4] stood at 67 nM; in data set [8], 22 nM. In data set [5], this molecule returned an IC50 of 280 nM. Also, the selectivity ratio in data set [12] is 2. For the same molecule, the Activity result in data set [6] was “Not Active”. Besides, the Ratio in [7] is listed as 2.
